From ChEMBL document CHEMBL6074625, “Thiazolidine-2,4-dione hybrids as dual alpha-amylase and alpha-glucosidase inhibitors: design, synthesis, in vitro and in vivo anti-diabetic evaluation” (RSC Med Chem, 2024)
Active and inactive are the calls of the source. The calls are words filed in the database; no cut-off is given here.

Legend:
[1] = Inhibition of porcine pancreatic alpha-amylase using starch as substrate preincubated for 10 min followed by substrate addition and measured after 20 min by absorbance based analysis; parameters: species or system Sus scrofa
How it was run: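 Porcine α-amylase (1 U mL⁻¹) pre-incubated with compound 10 min at 25 °C in phosphate buffer pH 6.8. 1% starch added, then 15 min at 37.5 ± 2 °C. Quenched with DNS reagent, heated 70 °C 20 min, diluted with buffer, A540 read, in triplicate. Final concentrations 100–1 μM from DMSO dilutions; IC50 from a linear fit of % inhibition at y = 50.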

PANC-1 [2] = test: Antioxidant activity in human PANC-1 cells assessed as decrease in high glucose induced ROS production by measuring minimum fractional index at 5 uM incubated for 24 hrs by DCFDA-staining based flow cytometry analysis; format: functional
How it was run: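 PANC-1 cells (1 × 10⁵/well) grown 24 h at 37 °C, 5% CO₂, then pre-treated 1 h with 5 μM compound. Exposed to glucose (stated 10 μM) for 23 h. Stained with 10 μM DCFH-DA for 30 min at 37 °C, rinsed, and ROS read by flow cytometry as DCFDA/FITC mean fluorescence intensity.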

Rattus norvegicus [3] = organism: Rattus norvegicus; test: Anti-diabetic activity against STZ-induced diabetic Wistar rat model assessed as increase increase in number of eosinophils level; format: functional, organism-based
How it was run: (§1)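 STZ-diabetic Wistar rats in six groups (normal, vehicle 0.5% CMC oral, STZ, STZ + test compounds, STZ + pioglitazone); oral treatment started day 14 after STZ on day 1. Markers measured in serum, pancreatic homogenate or whole blood, as named in each line. Groups compared by one-way ANOVA.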

Rattus norvegicus [4] = organism: Rattus norvegicus; test: Anti-inflammatory activity in STZ-induced diabetic Wistar rat model assessed as decrease in IL-1beta level in blood by ELISA method
Rattus norvegicus [5] = organism: Rattus norvegicus; test: Anti-diabetic activity against STZ-induced diabetic Wistar rat model assessed as improvement in pancreas islet morphology […] by H and E staining based analysis; format: functional, organism-based
How it was run: (§2)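 Pancreas, liver and kidney from STZ-diabetic rats treated as in the in vivo schedule. Sections stained with haematoxylin and eosin and examined by light microscopy at 40× (50 μm scale bar). Islet boundaries, β-cells, central vein, sinusoids, trabeculae, and tubular necrosis or swelling were scored.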

Rattus norvegicus [6] = organism: Rattus norvegicus; test: Anti-diabetic activity against STZ-induced diabetic Wistar rat model assessed as increase increase in number of haemoglobin level; format: functional, organism-based; how it was run: as §1
Rattus norvegicus [7] = organism: Rattus norvegicus; test: Anti-diabetic activity against STZ-induced diabetic Wistar rat model assessed as alteration in kidney morphology […] by H and E staining based analysis; format: functional, organism-based; how it was run: as §2
Rattus norvegicus [8] = test: Antidiabetic activity against streptozotocin-induced Wistar rat assessed as reduction in serum ALP level at 10 mg/kg, po administered for 21 days measured on day 35; settings: time 35.0 day
Rattus norvegicus [9] = test: Anti-diabetic activity against STZ-induced diabetic Wistar rat model assessed as decrease in dilatation of central vein at 10 mg/kg, po by H and E staining based analysis
PANC-1 [10] = test: Anti-diabetic activity against high glucose induced human PANC-1 cells assessed as decrease in glucose induced alpha-glucosidase expression by measuring by measuring minimum fractional index at 5 uM incubated for 23 hrs and measured after 24 hrs by flow cytometric analysis (reference value: 4361 +/- 257.83); format: functional
Rattus norvegicus [11] = organism: Rattus norvegicus; test: Anti-diabetic activity against STZ-induced diabetic Wistar rat model assessed as clear boundaries in pancreatic islet […] by H and E staining based analysis; format: functional, organism-based; how it was run: as §2
Rattus norvegicus [12] = organism: Rattus norvegicus; test: Anti-diabetic activity against STZ-induced diabetic Wistar rat model assessed as reduced in swelling […] by H and E staining based analysis; format: functional, organism-based; how it was run: as §2
Rattus norvegicus [13] = organism: Rattus norvegicus; test: Anti-diabetic activity against STZ-induced diabetic Wistar rat model assessed as reduced necrosis in pancreatic tissue […] by H and E staining based analysis; format: functional, organism-based; how it was run: as §2
Rattus norvegicus [14] = organism: Rattus norvegicus; test: Anti-diabetic activity against STZ-induced diabetic Wistar rat model assessed as increase in number of trabeculae cells […] by H and E staining based analysis; format: functional, organism-based; how it was run: as §2
Rattus norvegicus [15] = organism: Rattus norvegicus; test: Anti-diabetic activity against STZ-induced diabetic Wistar rat model assessed as increase beta-cells […] by H and E staining based analysis; format: functional, organism-based; how it was run: as §2

Structure (SMILES) | IC50 [1] | Activity_index (PANC-1 [2]) | Activity (Rattus norvegicus [3]) | Activity (Rattus norvegicus [4]) | Activity (Rattus norvegicus [5]) | Activity (Rattus norvegicus [6]) | Activity (Rattus norvegicus [7]) | Activity (Rattus norvegicus [8]) | Activity (Rattus norvegicus [9]) | Activity_index (PANC-1 [10]) | Activity (Rattus norvegicus [11]) | Activity (Rattus norvegicus [12]) | Activity (Rattus norvegicus [13]) | Activity (Rattus norvegicus [14]) | Activity (Rattus norvegicus [15])
C=CCOc1ccc(/C=C2\SC(=O)N(Cc3cccc([N+](=O)[O-])c3)C2=O)cc1OCC | 17.1 µM | 97.6 | Active | Active | Active | Active | Active | Active | Active | 2242 |  |  |  |  | 
C#CCOc1ccc(/C=C2\SC(=O)N(Cc3cccc([N+](=O)[O-])c3)C2=O)cc1OCC | 9.2 µM | 85.2 | Active | Active |  | Active |  | Active |  | 752 | Active | Active | Active | Active | Active
